These results are taken from PMC12663558 (Scientific Reports, 2025).

Data set [1] in a line: Lipophilicity. Conditions: 2-octanol/water. Format: physicochemical. In outline:
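Shake-flask partition used 2-octanol and doubly distilled water 1:1 v/v (10 mL total) with 0.001 g test compound. The mixture was shaken overnight, left to equilibrate 1 h, and the phases separated. Compound in each phase was quantified by UV-Vis. log P was taken from the octanol/water concentration ratio.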

In data set [2] the target is bovine serum albumin (BSA) (Bos taurus, UniProt P02769). Put plainly: UV-Vis titration with BSA. Format: binding. Conditions: for standard Gibbs free energy change ΔG° of BSA binding: 298 K, ΔG° = -RTlnKapp. An outline of the steps:
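BSA stock was 3 mg/mL in Tris-HCl pH 7.2, made at 4 °C and quantified by ε280 = 44,300 M−1cm−1; 500 µL of stock was diluted with 1.00 mL buffer. Test compound (10−4 M stock in water) was added stepwise up to 6.83–10.18 µM, with 2 min equilibration at 298 K per step and readings at 280 nm. Kapp = intercept/slope of 1/(A−A0) versus 1/[Ligand]. ΔG° = −RTlnKapp (R 1.987 cal mol−1 K−1, T 298 K).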

Data set [3] relates to CT-DNA (calf thymus DNA). Put plainly: UV-Vis titration with CT-DNA. Format: binding. Conditions: 298 K; for apparent binding constant Kapp with CT-DNA: UV-Vis titration, Tris-HCl pH 7.2; for standard Gibbs free energy change ΔG° of CT-DNA binding: ΔG° = -RTlnKapp. In outline: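 CT-DNA stock was 1.5 mg/mL in Tris-HCl pH 7.2, made at 4 °C, with A260/A280 of 1.8–1.9; it was quantified by ε260 = 6600 M−1cm−1. 50 µL of stock was added to 1.45 mL buffer. Test compound (10−4 M stock in water) was added stepwise up to 9.09–13.29 µM, with 2 min at 298 K per step and absorbance read at 260 nm. Kapp = intercept/slope of the 1/(A−A0) versus 1/[Ligand] plot. ΔG° = −RTlnKapp at 298 K.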

The nature of data set [4]: DPPH free radical scavenging assay. Format: biochemical. Conditions: standard control, compared with 3a-c. In outline:
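DPPH stock was 0.1 mM in ethanol. Test compound solutions at 10, 25, 50, 100, 250, 500 and 1000 µg/mL (concentrations before mixing) were each mixed 1:1 v/v with the DPPH solution. Mixtures were vortexed 10 s and kept in the dark at room temperature for 30 min, then absorbance was read at 517 nm. Ascorbic acid was the reference antioxidant. Scavenging was calculated from absorbance by equation.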
(DPPH is a stable violet radical that fades when it is reduced.)

Data set [5] has as its target DNA. Particulars: traditional intercalators, typical range; cited from earlier work.

bovine serum albumin (BSA), sequence (P02769 25-607): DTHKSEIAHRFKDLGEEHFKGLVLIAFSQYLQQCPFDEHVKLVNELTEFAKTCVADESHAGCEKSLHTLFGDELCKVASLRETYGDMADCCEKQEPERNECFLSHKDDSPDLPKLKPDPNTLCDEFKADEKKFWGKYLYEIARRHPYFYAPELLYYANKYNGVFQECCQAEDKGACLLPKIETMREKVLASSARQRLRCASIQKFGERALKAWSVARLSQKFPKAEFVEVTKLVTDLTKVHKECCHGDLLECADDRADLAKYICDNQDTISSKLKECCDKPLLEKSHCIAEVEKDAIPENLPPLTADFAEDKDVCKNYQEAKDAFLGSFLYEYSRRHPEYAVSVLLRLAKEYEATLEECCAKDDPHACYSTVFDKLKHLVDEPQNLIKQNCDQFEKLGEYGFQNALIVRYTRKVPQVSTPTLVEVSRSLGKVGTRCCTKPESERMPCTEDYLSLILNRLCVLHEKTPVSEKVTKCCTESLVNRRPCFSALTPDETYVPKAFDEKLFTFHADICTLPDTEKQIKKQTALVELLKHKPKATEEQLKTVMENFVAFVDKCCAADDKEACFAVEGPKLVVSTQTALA

With `COc1ccccc1/C=N/N=C1\C(=O)Nc2ccccc21` [3b, (Z)−3-(((E)−2-methoxybenzylidene)hydrazineylidene)indolin-2-one], in data set [1], the logP is 2.3. In addition, in data set [2], binding was put at a Kd of 136 µM and the “standard Gibbs free energy change ΔG° of BSA binding” value was -5.27 kcal/mol. For the same molecule, in data set [3], the “apparent binding constant Kapp with CT-DNA” value is 1.17 × 10^4 M^− 1 and the “standard Gibbs free energy change ΔG° of CT-DNA binding” value was -5.55 kcal/mol.
`O=C1O[C@H]([C@@H](O)CO)C(O)=C1O` [ascorbic acid, Ascorbic acid]: in data set [4], the “DPPH free radical scavenging activity (in words)” value is listed as “highest scavenging activity”.
[Ru(phen)DPPZ]: the “binding constant Kb with DNA” value in data set [5] is 10^6 to 10^7 M^− 1.
With `O=C1Nc2ccccc2/C1=N/N=C/c1cccc([N+](=O)[O-])c1` [3a, (Z)−3-(((E)−3-nitrobenzylidene)hydrazineylidene)indolin-2-one], the logP in data set [1] is 1.29. Further, in data set [2], binding was characterised by a dissociation constant (Kd) of 151 µM and the “standard Gibbs free energy change ΔG° of BSA binding” value was -5.21 kcal/mol. Further, in data set [3], the “apparent binding constant Kapp with CT-DNA” value is 1.01 × 10^4 M^− 1 and the “standard Gibbs free energy change ΔG° of CT-DNA binding” value was -5.46 kcal/mol.
For the molecule `CC[n+]1c(-c2ccccc2)c2cc(N)ccc2c2ccc(N)cc21` [ethidium bromide], in data set [5], the “binding constant Kb with DNA” value was 10^6 to 10^7 M^− 1.

A word on the logP: it is a log measure of how a compound divides between an organic and an aqueous phase. Low readings indicate a more hydrophilic compound, high ones a more lipophilic compound. What is called Kd is the constant that tells how readily two partners part at equilibrium. The low end stands for tighter binding, the high end for weaker binding.
